Reference: the EternaBench riboswitch data

Key:
[1] = tested on: MS2 coat protein; test: apparent Kd, MS2 coat protein; higher = weaker binding; RNA-MaP array
Method in brief: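 For each design, the apparent Kd is the median of binding-curve fits across its clusters. Designs measured on fewer than 10 clusters were dropped. The RNAs were transcribed from sequenced DNA templates on an Illumina sequencing chip and incubated at room temperature, with or without input ligand, with fluorescently labeled MS2 coat protein at 1.5 nM to 3 μM.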

[2] = tested on: MS2 coat protein; test: apparent Kd, MS2 coat protein; higher = weaker binding; RNA-MaP array; FMN 200 µM where present
Method in brief: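 Binding was read on Illumina sequencing-chip clusters where stalled E. coli RNA polymerase had transcribed each design. A titration of SNAP-549-labelled MS2 coat protein began at 0.7 or 1.5 nM and doubled to 3 µM, once without ligand and once with constant ligand, in 100 mM Tris-HCl pH 7.5, 80 mM KCl, 4 mM MgCl2, BSA, DTT, yeast tRNA and Tween-20. The apparent Kd is the median of filtered per-cluster binding-curve fits, based on green signal normalised to red-channel RNA signal and control-cluster median Fmax.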

[3] = designed as: OFF switch for flavin mononucleotide, no ligand
[4] = ligand present: flavin mononucleotide, designed as: OFF switch for flavin mononucleotide
[5] = designed as: ON switch for flavin mononucleotide, no ligand
[6] = ligand present: flavin mononucleotide, designed as: ON switch for flavin mononucleotide

Sequence: GGACUAUCAGGAUAUACAUGAGGAUCACCCAUGUACUUUAGGUAAUGGGACUACACCGGUAGAAGGGAUUAAAG
- apparent Kd [1, 3]: 0.116 µM
- apparent Kd [1, 4]: 0.0848 µM

Sequence: CCUCACAUGAGGAUCACCCAUGUCUUUACACGAGGACCGGUACGGCCGCCACUCGUUCACAAAACAACCAGAAGUGAUGCCUACA
- apparent Kd ([1]; designed as: ON switch for tryptophan, no ligand): 0.14 µM
- apparent Kd ([1]; ligand present: tryptophan, designed as: ON switch for tryptophan): 0.169 µM

Sequence: UGGACUUCAGGAUAUACAUGAGGAUCACCCAUGUAUACGUGUAUGAUCCCAGAAACAAGUAGAAGGGAAAGCCG
- apparent Kd [1, 3]: 0.00571 µM
- apparent Kd [1, 4]: 0.00565 µM

Sequence: CUUUAUACAUGAGGAUAUUGGAAAACCGGCGUACAAGAAGGCAUGACAUGAGGAUCACCCAUGUAAAGAUAAAGACAAAGCUAA
- apparent Kd [1, 5]: 0.0227 µM
- apparent Kd [1, 6]: 0.0103 µM

Sequence: GACUAAUAGGAGAAGGGACAAUCUACAAUCGCGUCAGGAUAUCCGACAUGAGGAUCACCCAUGUAGAGAAGGGCGCAGCCCGGC
- apparent Kd [1, 5]: 0.0243 µM
- apparent Kd [1, 6]: 0.0183 µM

Sequence: AUGUAACGUGAGAAGGUGUUGAAAUAAGUUCCAUAAAUCUUACAUGAGGAUCACCCAUGUUUAUACAAGGAUAUCAUUAAUUAU
- apparent Kd [1, 5]: 0.0168 µM
- apparent Kd [1, 6]: 0.0129 µM

Sequence: CCUCGAUUUUGAUACCGAUAUGUCUUUGAUACCAGCGCCAUAGUACGCCCUUGGCAGCAAGAAACAUGAGGAUCACCCAUGUUAA
- apparent Kd ([1]; designed as: OFF switch for theophylline, no ligand): 0.0167 µM
- apparent Kd ([1]; ligand present: theophylline, designed as: OFF switch for theophylline): 0.0498 µM

Sequence: UUCACGUUAGGAUAUCGCGUCAGCACAGCCUGUAUGGCAAGCGAGAAGGAACAUGAGGAUCACCCAUGUCGGAC
- apparent Kd [1, 3]: 0.0114 µM
- apparent Kd [1, 4]: 0.0287 µM

Sequence: GACCCUACGGAGAAGGCACCUACAUGAGGAUCACCCAUGUUUGAUCGUUUGCCGGACGGCUUACGUGAGGAUAUCCAGGUACAG
- apparent Kd [1, 5]: 0.0148 µM
- apparent Kd [1, 6]: 0.0072 µM

Sequence: GUGCACCGUGAGAAGGCAUAGCACGUGUCGCUGACAUGAGGAUCACCCAUGUGUUGUAAAGUGCAUGAGGAUAUCAGCCAUAGG
- apparent Kd [1, 5]: 0.0423 µM
- apparent Kd [1, 6]: 0.0104 µM

Sequence: AGAGUGAGAGGAUAUUUUGGCGUAGACAUGAGGAUCACCCAUGUGUCGUGGGCACUGCUGAAAGAAGGCUCAGCUC
- apparent Kd [1, 3]: 0.0293 µM
- apparent Kd [1, 4]: 0.0253 µM

Sequence: CGAUUACUGCAGAAGGGAGGGCCACAAAACAUGAGGAUCACCCAUGUAGAACUGAACGGGACUCCUCAGGAUAUGCGCCGAGAU
- apparent Kd [1, 5]: 0.0287 µM
- apparent Kd [1, 6]: 0.0118 µM

Sequence: GAAGAAAAGUGAGGAUAUGGCAACCAGAUGACGCAAACAAUAAAACAUGAGGAUCACCCAUGUACCCAGAAGGCACCAAACAAA
- apparent Kd [1, 5]: 0.0152 µM
- apparent Kd [1, 6]: 0.00948 µM

Sequence: CGCCUACAUGAGGAUCACCCAUGUGAUGUUACGGUAGGAUAUAGAGCUGAGCCACUCUGCCUAGAAGGACCUAUAC
- apparent Kd [1, 5]: 0.0688 µM
- apparent Kd [1, 6]: 0.0373 µM

Sequence: CACAUUCCUUAGAAGGCUACGAAUUUAGCGCGUAGAGGAUAUAAGGGAUACAUGAGGAUCACCCAUGUGAUAUAUCUUCUGAAA
- apparent Kd [1, 3]: 0.0208 µM
- apparent Kd [1, 4]: 0.0241 µM

Sequence: GUUAUAAUUACCAAGGAUAUCACAAGGCUUACAUGAGGAUCACCCAUGUUAAUACUCACAGACCGUGAGAAGGUGGCAAGAUCGAU
- apparent Kd [1, 5]: 0.0214 µM
- apparent Kd [1, 6]: 0.016 µM

Sequence: AUCGAUUUUAUAGGAUAUCGCACAUGAGGAUCACCCAUGUGCCCGACAGACUUAAAGCUCAAUCGCGAGAAGGAUAGAACAGGG
- apparent Kd [1, 3]: 0.00863 µM
- apparent Kd [1, 4]: 0.00802 µM

Sequence: GUCGCGUAGCAAGGAUAUGCAAAGAGGAAAACUGCAGAAGGUGCCAUUAAAGGACAUGAGGAUCACCCAUGUGCAUUAUCCACA
- apparent Kd [1, 5]: 0.0534 µM
- apparent Kd [1, 6]: 0.0309 µM

Sequence: UUGGGACAUGAGGAUCACCCAUGUCAGGAUAUAUAUAAUCUGCGCGACGAGGGAUACAAUAGAAGGGACAACGG
- apparent Kd [1, 3]: 0.0182 µM
- apparent Kd [1, 4]: 0.0151 µM

Sequence: UGGGAACAUGAGGAUCACCCAUGUGAGGAUAUCCACCGAUUUCACACGAUAGGCACAAGGAGAAGGCACACCUA
- apparent Kd [1, 3]: 0.0339 µM
- apparent Kd [1, 4]: 0.0362 µM

Sequence: CCUCACGGACUCUCCACAUGAGGAUCACCCAUGUAAGCCGCGAAGGAUAUGAACGUCUCUCCGGGUCAGAAGGUCGCCGGUCCU
- apparent Kd [1, 3]: 0.00878 µM
- apparent Kd [1, 4]: 0.00971 µM

Sequence: UGAUUGAGCGGAGGAUAUCUUAAUGAGCACGUAAGAGAAGGCCGGUGGCUCCUAUAUGCAGCGCACAUGAGGAUCACCCAUGUC
- apparent Kd [1, 3]: 0.171 µM
- apparent Kd [1, 4]: 0.0916 µM

Sequence: UGCGCCAGAGGAUAUCGGGCUCGCAACAUGAGGAUCACCCAUGUAGUAUGGUCUUAUUUUCGAGAAGGCUGUCGUU
- apparent Kd [2, 3]: 0.0209 µM
- apparent Kd [2, 4]: 0.0174 µM

Sequence: CGUGCGUAUGUGAGGAUAUGCUGGUCCUUGGAUCGGCAGAAGGCACAUGAGGAUCACCCAUGUGGUGUCGUUCG
- apparent Kd [2, 3]: 0.219 µM
- apparent Kd [2, 4]: 0.0316 µM

Sequence: CCGAGUGGCGUACAGGAUAUGUUGCAUGGAACAUGAGGAUCACCCAUGUAUUUGCUCCCGCAUACGCAGAAGGGUGCGUCCUGGG
- apparent Kd [2, 5]: 0.142 µM
- apparent Kd [2, 6]: 0.0254 µM

Sequence: GGGUACAUCGGAGGAUAUCAUGUAAAUACAUGAGGAUCACCCAUGUCGAUGGAGACAUCGGAUAUUGAGAAGGCCGAUGUACCG
- apparent Kd [2, 5]: 0.0187 µM
- apparent Kd [2, 6]: 0.00546 µM

Sequence: CGCAACUCUUCACAUGUCAACAUGAGGAUCACCCAUGUAUUGAGAAGGAGGAAGAAGAGAGAUUCCUAGGAUAUCAGAGUUGCG
- apparent Kd [2, 3]: 0.00675 µM
- apparent Kd [2, 4]: 0.00608 µM

Sequence: ACUGCAUAGGCAGGAUAUGCAAAAGCAGAUGCAAAGCAUUUGUAAAACACAUGAGGAUCACCCAUGUAGAAGGGCCUGUGCAGU
- apparent Kd [2, 3]: 0.021 µM
- apparent Kd [2, 4]: 0.0207 µM

Sequence: UGUCGGAGCAGAGGAUAUUACAUGAGGAUCACCCAUGUAUGAACCAAUAGCUGGAAACAGCAAUGUAAGAAGGCUGCUCCCACA
- apparent Kd [2, 3]: 0.012 µM
- apparent Kd [2, 4]: 0.138 µM

Sequence: UUGGACGUCGUAGGAUAUGUAGGAUAUUCCUACAUGAGGAUCACCCAUGUUGACAUGGAACAAGGACAGAAGGACGAUGUCCAU
- apparent Kd [2, 5]: 0.493 µM
- apparent Kd [2, 6]: 0.0174 µM

Sequence: ACUGAAGUCACAGGAUAUCAUAUGCCGGCACAUUGAGAAGGGUGACUGGGCUACAUGAGGAUCACCCAUGUGCCGUCGUAACAA
- apparent Kd [2, 5]: 0.0298 µM
- apparent Kd [2, 6]: 0.0369 µM

Sequence: AAAUAAAGCAGUGUAUUAAGAUCACAUGAGGAUCACCCAUGUAGAAGGCUCGAGCAAAAUGCUCGAGAGGAUAUGCAACACUGC
- apparent Kd [2, 3]: 0.00512 µM
- apparent Kd [2, 4]: 0.035 µM

Sequence: UGUUAAUAAGAGAAGGAGGACUUCAUGAGGAUCACCCAUGUGUUAGUACUUAGGAUAUUUAAUAACAUGAGGAUCACCCAUGUC
- apparent Kd [2, 5]: 0.0452 µM
- apparent Kd [2, 6]: 0.0404 µM

Sequence: AGCUGUGGCCGAGGAUAUCUGACUUCAAUAACCGAAAUAUAAUCGGACAUGAGGAUCACCCAUGUAGAGAAGGCGGUCUCAGCA
- apparent Kd [2, 3]: 0.0171 µM
- apparent Kd [2, 4]: 0.0249 µM

Sequence: AAAAAACAUGAGGAUCACCCAUGUGAGGAUAUCGAAAAGUCAAAGAAAAAGACGAAAACGAGAAGGCACAAAAA
- apparent Kd [2, 3]: 0.0538 µM
- apparent Kd [2, 4]: 0.0658 µM

Sequence: GGUACUCAAAGAGUACCAAUACGAACAUGAGGAUCACCCAUGUAGGAUAUGAAAACGCCGGAGUAGCAGAAGGACAUGUGCCUA
- apparent Kd [2, 3]: 0.0114 µM
- apparent Kd [2, 4]: 0.0111 µM

Sequence: AAAAUAAGUGUGAGGAUAUGCUGGUCCUUGGAUCAGCAGAAGGCACAUGAGGAUCACCCAUGUAAUAUAUUUAU
- apparent Kd [2, 3]: 0.0847 µM
- apparent Kd [2, 4]: 0.295 µM

Sequence: GUCAUCGUAUGAGGAUAUGGCACCGAAACGGUGCCAGAAGGCAUGUCAAUAGACAUGAGGAUCACCCAUGUGUUAUCGAUGGCA
- apparent Kd [2, 5]: 0.116 µM
- apparent Kd [2, 6]: 0.0132 µM

Sequence: AUUAUUUACAUAGGAUAUUGUUACAUGAGGAUCACCCAUGUUAUUUGGGAAUUAGGAAUAUUUUACAAGAAGGAUGUUGUUACA
- apparent Kd [2, 5]: 0.0874 µM
- apparent Kd [2, 6]: 0.067 µM

Sequence: GUGCCAUAUGAGAAGGCGAUCAUGAAACAUGAUCGAGGAUAUCAUGAAAACAUGAGGAUCACCCAUGUAUGGGUAUUAAGGUAC
- apparent Kd [2, 5]: 0.0643 µM
- apparent Kd [2, 6]: 0.0289 µM

Sequence: GGGUACAUCGGAGGAUAUCAUGUAAAUACAUGAGGAUCACCCAUGUCGAUGGAGACAUCGGCGAUUGAGAAGGCCGAUGUACCG
- apparent Kd [2, 5]: 0.752 µM
- apparent Kd [2, 6]: 0.0176 µM

Sequence: AGCGCGGUCCACUUGGACGCCUACGAGGAUAUCCCGUCACAUGAGGAUCACCCAUGUAGGCGCAUGGAGAAGGCGUAGAAAUCA
- apparent Kd [2, 5]: 0.152 µM
- apparent Kd [2, 6]: 0.0137 µM

Sequence: GUUUUUCCUCAUGUACAUGAGGAACAUGAGGAUCACCCAUGUAGAAGGAAUUCUCUUAAAUUAAGUUAGGAUAUACAUAUAUUU
- apparent Kd [2, 3]: 0.464 µM
- apparent Kd [2, 4]: 0.285 µM

Sequence: GGAUGACAAAGUCAUCCUUAACGAACAUGAGGAUCACCCAUGUAGGAUAUGCUUCUCAAAGAGAAGCAGAAGGACAUGUGCCUU
- apparent Kd [2, 3]: 0.0333 µM
- apparent Kd [2, 4]: 0.256 µM

Sequence: AUCCUACAUGAGGAUCACCCAUGUGACGCCUCGAUAGGAUAUGCGUGUGCCUUGGCGCAUGCAGAAGGAUUGUAGC
- apparent Kd [2, 5]: 0.0436 µM
- apparent Kd [2, 6]: 0.237 µM
